From ChEMBL document CHEMBL6120953, “Targeting Plasmodium falciparum IspD in the Methyl-d-erythritol Phosphate Pathway: Urea-Based Compounds with Nanomolar Potency on Target and Low-Micromolar Whole-Cell Activity” (J Med Chem, 2024)
The source made the active and inactive calls. The rule behind the calls is not given here.

Columns and labels:
[1] = tested on: Plasmodium falciparum; assay: Non-competitive inhibition of Plasmodium falciparum IspD at 19.5 to 625 uM in presence of CTP by lineweaver-burk plot analysis; conditions: dose 19.5-625 µM
In short: (§1)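 LC-MS IspD assay without coupling enzymes: 0.1 μM PfIspD, 2.0 mM MgCl2 in 100 mM Tris-HCl pH 7.6, 1 mM DTT, preincubated with inhibitor 10 min at 37 °C. One substrate varied 0–500 μM with the other at 500 μM; 40 min at 37 °C, heat-stopped at 95 °C. CDP-ME product quantified by HILIC LC-MS/MS with internal standard; Lineweaver–Burk plots.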

[2] = tested on: Plasmodium falciparum; assay: Uncompetitive inhibition of Plasmodium falciparum IspD at 19.5 to 625 uM in presence of MEP by lineweaver-burk plot analysis; conditions: dose 19.5-625 µM; in short: as §1

**Q.** How did the inhibition [1] turn out when N#Cc1ccc(NC(=O)Nc2cccc(S(=O)(=O)N3CCCC3)c2)cc1 was run?
**A.** Active

**Q.** What about the inhibition [2] of the same molecule?
**A.** Active
